TDP2 absorb – human TDP2 enzyme inhibitors, primary screen, biochemical, epi absorbance, recombinant enzyme. 0.34% of 370,000 active. AID 720702, 2013. Tyrosyl-DNA phosphodiesterase 2 (Homo sapiens), O95551. inhibition, % at 12.8 µM. T5PNP hydrolysis, p-nitrophenol absorbance 415 nm;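 active = inhibition above the mean of all tested compounds plus 3 SD, set per campaign, cut at about 25% in these data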;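 also: 0% = DMSO with enzyme and 100% = buffer with substrate but no TDP2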
Target sequence (O95551 whole entry, looked up): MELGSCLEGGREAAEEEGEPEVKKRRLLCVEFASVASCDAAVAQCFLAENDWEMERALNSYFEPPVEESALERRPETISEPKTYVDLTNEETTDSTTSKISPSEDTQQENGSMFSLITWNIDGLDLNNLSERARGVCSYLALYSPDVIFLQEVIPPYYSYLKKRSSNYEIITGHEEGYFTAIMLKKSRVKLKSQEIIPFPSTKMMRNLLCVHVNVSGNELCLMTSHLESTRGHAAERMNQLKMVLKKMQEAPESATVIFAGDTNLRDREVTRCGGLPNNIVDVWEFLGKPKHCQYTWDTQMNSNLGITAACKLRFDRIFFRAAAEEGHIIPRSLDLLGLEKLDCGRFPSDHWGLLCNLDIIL
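Material: recombinant human TDP2; quantity: TDP2 enzyme at 120 nM final; medium: Tris-HCl pH 7.5 with MgCl2; compound: single concentration, 12.8 µM nominal, with 1% DMSO; incubation: 2 h enzyme incubation at 37 °C; signal: epi absorbance; measure: percent inhibition; benchmarks: high control without enzyme, low control DMSO plus TDP2; repeats: singlicate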
UHRF1 binding – UHRF1 methylated DNA binding inhibitors, primary screen, counter-screen for MBD2 inhibitor project, biochemical, TR-FRET, human UHRF1, single concentration. E3 ubiquitin-protein ligase UHRF1 (Homo sapiens), Q96T88. UHRF1 binding to methylated oligo. inhibition, % at 4.4 µM. 0.75% of 370,000 active; in the data active = inhibition above about 21%;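 also: UHRF1 SRA domain binding a hemimethylated CpG hairpin DNA probe; 0% = median of test compound wells and 100% = reference inhibitor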
DDE Tn7 FP inh – inhibitors of Tn7 peptide binding to fibrin DD(E), primary screen, biochemical, fluorescence polarization, human fibrin, Tn7 probe; FP displacement of FITC-Tn7 peptide from fibrin DD(E); 0% = median of compound wells per plate; inhibition, % at 8.3 µM; 0.13% of 370,000 active; AID 720508, 2013;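 active = inhibition above the mean of compounds falling within the control limits plus 3 SD of them, cut at about 14% in these data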;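 also: 0% = plate median of compound wells and 100% = 10 µM Aha-Tn7 peptide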
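Assay system: Human clot-derived fibrin DD(E) complex | Buffer or medium: Tris/NaCl/CaCl2 buffer, pH 7.8 | Repeats: One replicate per compound | Benchmarks: Aha-Tn7 high control | Measure: % inhibition scaled between sample-field median and high-control FP | Schedule: 10 min plus 3 h, room temperature | Signal: Fluorescence polarization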
MBD2 DNA inh – inhibitors of MBD2 binding to methylated DNA, primary screen, biochemical, TR-FRET, DNA-binding domain, human | inhibition, % at 4.4 µM | 0.31% of 370,000 active | Methyl-CpG-binding domain protein 2 (Homo sapiens), Q9UBB5 | MBD2 binding to methylated oligonucleotide | AID 686964, 2013; in the data active = inhibition above about 13%
Target sequence (Q9UBB5 whole entry, looked up, the tested form may be a part): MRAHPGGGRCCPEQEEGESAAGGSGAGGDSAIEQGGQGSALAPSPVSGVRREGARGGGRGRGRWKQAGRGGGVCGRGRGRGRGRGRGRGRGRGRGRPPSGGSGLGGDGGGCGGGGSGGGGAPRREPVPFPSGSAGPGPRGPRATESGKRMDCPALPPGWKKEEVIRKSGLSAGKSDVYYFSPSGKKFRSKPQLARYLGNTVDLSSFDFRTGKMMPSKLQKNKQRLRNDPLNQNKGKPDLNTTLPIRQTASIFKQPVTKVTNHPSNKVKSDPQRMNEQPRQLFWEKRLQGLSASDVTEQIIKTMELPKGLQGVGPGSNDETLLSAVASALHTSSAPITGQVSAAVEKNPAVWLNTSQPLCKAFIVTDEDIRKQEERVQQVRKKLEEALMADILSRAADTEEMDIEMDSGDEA
DDE Tn6 FP inh – inhibitors of Tn6 peptide binding to fibrin DD(E), primary screen, biochemical, fluorescence polarization, human fibrin, Tn6 probe. inhibition, % at 8.3 µM. 0.21% of 370,000 active. Fibrinogen beta chain (Homo sapiens), P02675. Fibrin DD(E) TRITC-Tn6 fluorescence polarization displacement;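 active = inhibition above a per-campaign cutoff: mean of compounds within control limits plus 3 SD, cut at about 15% in these data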;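 also: 0% = median of all compound wells on the plate and 100% = blocking peptide control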
LEDGF integ inh – blockers of LEDGF/p75-dependent integrase strand transfer – biochemical, TR-FRET, high throughput, primary screen; HIV-1 integrase (with human LEDGF/p75); TR-FRET IN-LEDGF/p75 DNA integration, Eu/Cy5; inhibition, % at 3.7 µM; 0.64% of 370,000 active; AID 743269, 2014;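 active = inhibition above the screen-wide mean plus 3 SD, cut at about 13% in these data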;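 also: signal is the Cy5 over europium emission ratio at 671 and 618 nm; 0% = plate median of compound wells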
* = called active by the depositor. Only some compounds are listed: those with a hit (about 1.9% of all), similar ones and a draw of the others.

SMILES | TDP2 absorb | UHRF1 binding | DDE Tn7 FP inh | MBD2 DNA inh | DDE Tn6 FP inh | LEDGF integ inh
COC(=O)[C@]12C[C@H](CC(=O)NCCC(C)C)C(=O)N(Cc3ccccc3)C1=C[C@H](C(C)C)O[C@@H]2C1CC1 | 1.9 | -1.0 | 2.5 | 3.9 | 7.2 | -2.4
COc1cccc(NC(=O)Nc2c(-c3ccc(C)cc3)nc3ncccn23)c1 | 13.4 | 2.5 | 3.0 | -8.0 | -2.1 | -3.7
CCCCC(C(=O)NC(=O)NCc1ccccc1)N1C(=O)c2ccccc2C1=O (centres undefined) | 9.8 | 22.7* | 3.0 | 11.7 | 3.7 | 2.4
CCOC(=O)CC[C@@H]1CC[C@]2(CCCN(S(=O)(=O)C3CCCCC3)C2)O1 | 1.7 | 2.3 | 3.1 | -1.7 | 0.5 | 3.5
CCOC(=O)C1CCN(C2CC(=O)N(c3ccc(OCC)cc3)C2=O)CC1 (centres undefined) | 7.1 | 9.1 | -3.0 | 2.1 | 13.8 | 0.5
CC(OC(=O)Cc1c[nH]c2ccccc12)C(=O)NC1CCCCC1C (centres undefined) | -6.9 | 23.0* | -9.7 | 7.7 | 0.9 | 0.8
O=C(CCl)N1CCN(CC(=O)N2CCCC2)CC1 | -13.4 | 20.9* | -3.6 | -3.9 | -3.1 | 7.8
Cc1cc(NC(=O)CSc2nc(-c3ccccc3Cl)nc3c2c(=O)n(C)c(=O)n3C)no1 | -5.9 | 23.4* | 0.9 | 7.3 | -4.1 | 2.2
Cn1nc(C(C)(C)C)cc1C(=O)NCC1CCN(C(=O)C(=O)c2cc3ccccc3o2)CC1 | 1.0 | -4.2 | -1.7 | -1.3 | -0.9 | 0.0
CCOC(=O)Cc1nn(C)c(=O)c2ccccc12 | 8.3 | 26.1* | 2.8 | 4.1 | 2.8 | -0.4
CCn1c(=O)n(CC)c2cc(N3CCCC3)c(NC(=O)c3ccccc3C)cc21 | -1.3 | 22.9* | -3.4 | 9.0 | 4.2 | -0.7
CC(C)NC(=O)C1(C)CSCC(=O)N1CCOc1ccccc1 (centres undefined) | -6.1 | -0.6 | -10.1 | 0.6 | 4.4 | 6.2
Cc1cc(S(=O)(=O)N2CCCC(N(C)CCc3ccccn3)C2)c(C)cc1Cl (centres undefined) | 8.4 | 23.5* | -1.8 | 8.7 | -6.3 | 3.4
Oc1cccc(C=NCc2ccccc2)c1O | 10.1 | 7.3 | -1.0 | -0.8 | -4.0 | 65.5*
Cc1cc(C)c(-c2csc(NC(=O)C3=COCCO3)n2)c(C)c1 | 1.1 | 1.7 | 2.7 | 4.3 | 1.6 | -3.3
O=C(CCS(=O)(=O)c1ccc(F)cc1)Nc1nc(-c2ccccn2)cs1 | -1.2 | 20.7* | -0.8 | 4.9 | -4.3 | -0.7
O=C1CC(N2CCOCC2)=NC(=O)N1c1ccc(Br)cc1 | 1.3 | 1.1 | -0.4 | 2.5 | 5.8 | 0.2
COc1ccc(C(=O)Nc2ccc3c(c2)nc(CN2CCN(C(C)=O)CC2)n3C)cc1 | -16.7 | 4.2 | 0.2 | 4.3 | 4.1 | 5.2
O=Nc1ccc(Cl)cn1 | 5.0 | -5.8 | -2.7 | -6.5 | 3.2 | 2.6
CC1CCCC(C)N1/N=C/c1ccc(N(C)C)cc1 (centres undefined) | -6.3 | 23.9* | 2.8 | 3.4 | -1.1 | 1.4
C[C@H]1COc2cc(NCCCN3CCOCC3)ccc2S(=O)(=O)N1 | 8.7 | 10.2 | 2.6 | -0.4 | 2.9 | 1.2
CC1(C)OC(=O)C2=C(CC(CCc3ccccc3)OC2c2ccc(Cl)c(Cl)c2)O1 (centres undefined) | 2.8 | -1.3 | -4.4 | -3.5 | -6.8 | 2.3
CCCCNC(=O)C1(C(=O)c2ccc(OC)cc2)CC(c2ccccn2)=NO1 (centres undefined) | 4.0 | 1.2 | -0.8 | -5.8 | 3.5 | 0.4
COC(=O)[C@]12CCCCC=C1N(Cc1ccc(OC)cc1)C(=O)[C@@H]2CC(=O)N1CCOCC1 | -3.7 | -1.1 | -3.1 | -3.3 | -10.0 | 2.1
CCOC(=O)c1ccc(NC(=O)COc2ccc(CNCCO)cc2OCC)cc1 | 5.5 | 101.7* | 5.9 | 3.8 | -5.4 | -9.7
SMILES | TDP2 absorb | UHRF1 binding | DDE Tn7 FP inh | MBD2 DNA inh | DDE Tn6 FP inh | LEDGF integ inh
O=C1Cc2ccccc2C(=O)N1c1ccc(F)cc1Cl | -16.5 | 36.6* | -4.1 | 12.7 | -1.0 | 11.1
C[C@H](CO)N1C[C@H](C)[C@@H](CN(C)C(=O)Nc2ccccc2)Oc2ncc(C#CC3CCCCC3)cc2C1=O | 0.9 | 22.4* | -4.7 | 4.8 | -9.3 | 0.8
CC(C)CC1Nc2ncnc(N3CCOCC3)c2N(Cc2ccccc2)C1=O (centres undefined) | -2.4 | 0.4 | 1.2 | 0.6 | 8.8 | 2.2
CCCCN(C)CCCNC(=O)Cn1cc2c(n1)-c1c(oc(C(=O)N3CCCC3)c1C)CC2 | 2.5 | 53.1* | 4.3 | 2.2 | 2.3 | -0.7
COc1ccc(/C=C(\C#N)C(=O)NCCc2ccccc2)cc1OCc1ccccc1 | 2.5 | -1.6 | 0.7 | -2.3 | -1.9 | 0.7
C=CCN=C1NC(CCc2ccccc2)C(C(=O)OC)=C(C)N1Cc1cccc(C(F)(F)F)c1 (centres undefined) | 8.5 | -1.2 | 5.0 | -3.5 | -0.7 | -1.1
CN1N=C(c2ccc(Cl)cc2)CC(c2ccc(Cl)cc2)C1=O (centres undefined) | -3.3 | 22.1* | 4.0 | 7.2 | -2.2 | 0.6
C[C@@H]1CN([C@@H](C)CO)C(=O)CCCn2cc(nn2)CO[C@H]1CN(C)C(=O)NC1CCCCC1 | 0.5 | 20.7* | 0.6 | 8.5 | 4.8 | -3.9
CCCOc1ccc(N2C(=O)CC(N3CCN(C(=O)c4ccco4)CC3)C2=O)cc1 (centres undefined) | -2.5 | -1.4 | 6.1 | -6.9 | 16.9* | -0.6
Cc1nc2sc(C(=O)NCc3nccs3)c(N)c2c(C)c1Cl | 2.2 | -1.0 | -3.0 | -6.3 | -4.2 | 1.9
O=C(Nc1cccc(Br)c1)C1CCCC1 | -9.9 | -0.8 | 3.0 | 1.9 | 6.0 | -5.6
Cc1ccc(NS(=O)(=O)c2ccc3c(c2)NC(=O)CCS3)c(Br)c1 | 3.5 | 29.1* | 5.0 | 1.4 | 2.9 | -0.9
O=C(O)c1ccc2c(c1)C1C=CCC1C(c1ccncc1)N2 (centres undefined) | 2.3 | 2.7 | -1.3 | -0.8 | 9.9 | 1.8
O=C(N/N=C/C=C\c1ccco1)c1ccccn1 | -1.0 | -1.1 | 6.0 | 1.2 | 1.2 | 10.2
Cc1ccnc(NS(=O)(=O)c2ccc(NC(=O)c3ccc(C)o3)cc2)n1 | 1.4 | 0.3 | 6.0 | -1.8 | 5.0 | 1.1
